Source: PubChem
EBI2 antag = blocks human EBI2 receptor beta-arrestin signaling | P32249 | EBI2 beta-arrestin recruitment, luminescence, 7a,25-OHC stimulated | inhibition, % at 5 µM | actives 0.81% (n = 360,000); in the data active = inhibition above about 38%;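 note: enzyme fragment complementation signal reports receptor beta-arrestin coupling in cells; 0% = agonist plus DMSO wells and 100% = wells without agonist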
Target sequence (P32249 whole entry, looked up, the tested form may be a part): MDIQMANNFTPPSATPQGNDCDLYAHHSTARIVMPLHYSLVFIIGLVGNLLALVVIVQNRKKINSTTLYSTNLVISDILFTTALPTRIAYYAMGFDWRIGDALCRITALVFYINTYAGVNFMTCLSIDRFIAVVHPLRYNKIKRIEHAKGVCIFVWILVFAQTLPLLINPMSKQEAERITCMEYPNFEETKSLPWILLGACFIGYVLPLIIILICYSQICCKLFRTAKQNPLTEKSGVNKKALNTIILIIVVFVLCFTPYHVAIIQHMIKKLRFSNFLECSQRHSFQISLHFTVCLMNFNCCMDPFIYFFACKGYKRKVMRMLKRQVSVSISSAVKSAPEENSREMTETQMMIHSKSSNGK
HTR2A ag = agonists of mouse serotonin 5-HT2A receptor (HTR2A). P35363. CHO-K1 mHTR2A beta-arrestin complementation, luminescence; percent of 30 µM serotonin response. activation, % at 7.6 µM. actives 0.66% (n = 360,000);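 active = activation above a run cutoff, the mean activation of all tested compounds plus 3 SD, cut at about 14% in these data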;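 note: 0% = plate median of compound wells and 100% = 30 µM serotonin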
CXCR6 block = CXCR6 (human) receptor inhibition; AID 602244; CHO-K1 PathHunter CXCR6 beta-arrestin, luminescence; actives 0.36% (n = 360,000); inhibition, % at 20 µM; O00574; in the data active = inhibition above about 34%, passing the limit was not always enough;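 note: antagonist mode with CXCL16 agonist at 10 nM final; 0% = 10 nM CXCL16 with DMSO and 100% = unstimulated wells without agonist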
CCR6 antagonist = blocks CCL20-driven beta-arrestin recruitment at human CCR6; P51684; actives 0.49% (n = 340,000); inhibition, % at 20 µM; CHO-K1 CCR6 PathHunter beta-arrestin, luminescence, CCL20-stimulated;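 active = compounds whose inhibition of the agonist-driven luminescence signal at 20 µM reaches about 50%, limit read from the data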;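 note: cells stimulated with CCL20 at 14 nM final; plate controls were DMSO with CCL20 for no effect and DMSO without agonist for full effect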
APJ ag = agonists of human APJ apelin receptor; P35414; CHO-K1 APJ PathHunter beta-arrestin, luminescence; 0% DMSO wells, 100% apelin; activation, % at 20 µM; actives 0.11% (n = 330,000); AID 2520;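 active = activation more than six SD over the plate average, tested at 20 µM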;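 note: 0% = DMSO alone and 100% = apelin-13 at 10 nM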
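Assay system: CHO-K1 APJ beta-arrestin complementation cell line / Compound: single test compound dose, 20 µM final, 1% DMSO / Times: overnight seeding, 90 min compound at 25 °C, 1 h detection / Technique: beta-gal luminescence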
APJ antag = blocks the human apelin receptor APJ; inhibition, % at 20 µM; CHO-K1 APJ beta-arrestin complementation, luminescence; actives 0.32% (n = 330,000); P35414; AID 2521;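 active = inhibition above about 40% at 20 µM, limit read from the data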;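 note: cells challenged with 10 nM apelin-13 agonist together with compound; plate controls were apelin-13 plus DMSO wells for no effect and DMSO wells lacking apelin-13 for full effect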
CXCR6 antag conf = confirmation of human CXCR6 receptor antagonists; shares compounds with CXCR6 block; CHO-K1 CXCR6 PathHunter beta-arrestin, luminescence; inhibition, % at 20 µM; actives 65% (n = 700);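 active = mean inhibition over four retests above 40%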;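 note: receptor stimulated with 10 nM CXCL16 agonist; beta-galactosidase fragment complementation upon beta-arrestin recruitment to receptor; plate controls were CXCL16 plus DMSO for no effect and DMSO without CXCL16 for full effect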
* marks the source's active call; other numbers are inactive results; . = no result shown. In the library only some 2.1% were active in any assay of this set; here they are far more common.

SMILES	EBI2 antag	HTR2A ag	CXCR6 block	CCR6 antagonist	APJ ag	APJ antag	CXCR6 antag conf
O=C(NNc1ccc(C(F)(F)F)cc1[N+](=O)[O-])c1ccc(NS(=O)(=O)c2ccc(F)cc2)cc1	6	-3	48*	58*	.	.	39
COc1cccc(CNC(=O)[C@@H]2CCCN2C(=O)[C@H]2CCCCN2C(=O)c2cccc(OC)c2)c1	-12	0	-3	.	.	.	.
O=C(c1ccc(NC2=NC3CS(=O)(=O)CC3S2)cc1)N1CCN(c2ccc(F)cc2)CC1 (stereo not drawn)	1	-3	-8	-5	-2	3	.
CCOC(=O)N1CCC(N(CCOC)C(=O)Nc2ccc(CC)cc2)CC1	3	-6	-3	5	-4	7	.
Cc1ccc(NC(=S)NNC(=S)NNc2ccccc2)cc1C	26	-1	40*	.	.	.	37
C=CCN(CC=C)C(=S)NC(=O)c1ccc(-c2ccccc2)cc1	2	-4	53*	.	-6	20	73*
COc1ccc(NC(=O)C(c2ccccc2)n2c(=O)c(-c3ccco3)nc3ccccc32)cc1 (stereo not drawn)	11	-5	.	.	.	.	.
COc1ccc(CN2CCNC(=O)C2CC(=O)NCCc2nc(C)c3c(n2)CCC3)cc1C (stereo not drawn)	2	-2	-1	8	1	-3	.
O=C1NC[C@H](c2ccccc2)OC(=O)[C@@H](Cc2ccc(F)cc2)CC/C=C/C[C@@H]1CC(=O)N(CCO)Cc1ccccc1	24	-24	55*	62*	.	.	45*
Cc1nc(S(=O)(=O)Nc2ccccc2C(=O)NCC2CC2)cn1C	10	-1	-4	-9	1	4	.
COc1ccc(N2C[C@H](CSC)[C@@H](CC(=O)Nc3ccccc3)C2=O)cc1	-6	10	43*	.	.	.	23
CCOC(=O)CSc1cccc2cccnc12	5	0	53*	69*	-7	37	65*
O=C(NCc1ccc2c(c1)OCO2)c1nc(S(=O)(=O)Cc2ccccc2F)ncc1Cl	24	-1	70*	49	6	18	62*
CCOc1cc(C2NC(=O)NC(C)=C2C(=O)OCC2CCCCC2)ccc1O (stereo not drawn)	-8	3	10	-11	-2	-2	.
COc1ccc(CCNc2cc(C)nc3c(-c4ccc(Cl)cc4)cnn23)cc1OC	19	-1	3	-1	-2	0	.
CC1CCN(CCCNC(=O)C2CCC(CNS(=O)(=O)c3ccccc3)CC2)CC1 (stereo not drawn)	0	-2	-1	10	-5	-24	.
COc1ccc(-c2cc(C(=O)N(C)CC(=O)Nc3cccc(F)c3)c3ccccc3n2)cc1	21	1	1	-2	-1	-10	.
O=C(CSc1nccn1-c1ncc(C(F)(F)F)cc1Cl)c1ccc(Br)cc1	2	-1	80*	74*	-5	12	-1
Cc1noc(C)c1CN1C(=O)c2ccc([N+](=O)[O-])cc2C1=O	-12	4	0	1	5	-6	.
Fc1ccc(Sc2nc(-c3ccccc3)nnc2C(F)(F)F)cc1	22	5	45*	50*	-6	34	63*
N#Cc1c(C#N)c(SSc2c(C#N)c(C#N)c(N)n2-c2ccccc2)n(-c2ccccc2)c1N	-17	-2	101*	109*	.	.	85*
COc1ccc(NC(=O)C2CC(=O)N(Cc3ccco3)C2)cc1Cl (stereo not drawn)	8	3	6	1	0	-23	.
O=C(Nc1nnc(-c2cccs2)o1)c1cccc(Oc2ccccc2)c1	-2	-2	44*	34	-3	-45	37
CCOc1cc(Br)c(Br)c(C=Nc2ccc(NC(C)=O)cc2)c1O	20	-5	42*	19	-5	31	70*
Cc1[nH]n(-c2ccccc2)c(=S)c1C=NCCCN=Cc1c(C)[nH]n(-c2ccccc2)c1=S	7	2	54*	74*	0	-29	74*
SMILES	EBI2 antag	HTR2A ag	CXCR6 block	CCR6 antagonist	APJ ag	APJ antag	CXCR6 antag conf
CC(C(Sc1ccccc1N)c1ccccc1)[N+](=O)[O-] (stereo not drawn)	-15	4	30*	48	0	16	28
CC(=O)OC[C@H]1O[C@@H](O/N=C/[C@@H](C)[C@H](OCc2ccccc2)C(C)C)[C@H](OC(C)=O)[C@@H](OC(C)=O)[C@@H]1OC(C)=O	.	.	.	.	0	6	.
COC(=O)CN(c1ccccc1)S(=O)(=O)c1cc(Br)ccc1OC	-1	3	92*	9	-1	6	22
COc1cc(/C=N/NC(=O)C(Cc2c[nH]c3ccccc23)NC(=O)OCc2ccccc2)cc([N+](=O)[O-])c1O (stereo not drawn)	17	2	24	46	.	.	.
COc1ccc(C(=O)OCc2c(F)cccc2Cl)cc1S(=O)(=O)N1CCOCC1	3	-2	-3	4	-2	5	.
O=[N+]([O-])c1ccc(Sc2nc3ccccc3o2)c([N+](=O)[O-])c1	-53	2	43*	43	9	-78	46*
CCc1nnc(NC(=O)c2cc(-c3ccncc3)nc3ccccc23)s1	-11	4	47*	-3	-1	-13	29
Cc1cc(Cl)n2c(nc3cc(F)c(F)cc32)c1C#N	-5	0	44*	47	.	.	53*
COC(=O)CN1C(=O)[C@H]2[C@@H](c3ccc(C)o3)N3C(=O)CN(Cc4ccccn4)C(=O)[C@@]3(C)[C@H]2C1=O	-4	3	104*	4	5	2	3
Cc1cccc(C(=O)NCC(=O)N2CCCC2)c1	-13	-4	40*	0	0	12	5
CC(Oc1ccc(F)cc1)C(=O)Nc1nc(-c2ccccn2)cs1 (stereo not drawn)	-8	-2	67*	71*	-7	-2	87*
O=C1C=CC(=O)N1c1ccc2c(c1)C(NC(=O)C(F)(F)F)c1ccccc1-2 (stereo not drawn)	16	3	79*	108*	.	.	32
C[C@H](CO)N1C[C@H](C)[C@H](CN(C)C(=O)Nc2ccc(F)cc2)OCc2ccccc2-c2c(n(C)c3ccccc23)C1=O	-1	10	41*	.	.	.	20
O=C(C1CC(=O)N(c2ccc(Cl)cc2)C1)N1CCC(c2nc3ccccc3[nH]2)CC1 (stereo not drawn)	2	-9	-4	-1	0	-26	.
COc1ccc(CNC(=O)c2nc(S(=O)(=O)Cc3ccccc3)ncc2Cl)cc1	40	-17	50*	45	13	8	52*
CCC(=O)c1ccc(OCC(=O)Nc2nc(-c3cccnc3)cs2)cc1	-6	7	-7	-6	9	-1	.
Cc1ccc(C(=O)NC(=S)NNC(=O)c2ccccc2)cc1	1	0	13	19	-4	1	.
CS(=O)(=O)c1ccc(C(=O)OCc2nnc(-c3ccccc3)o2)cc1[N+](=O)[O-]	56*	-3	64*	62*	.	.	76*
CC(C)C(=O)N1CCCC1(C)C(=O)NCc1ccccn1 (stereo not drawn)	-9	-1	-8	.	.	.	.
COc1ccc(NC(=S)N(Cc2ccc(N(C)C)cc2)Cc2ccco2)cc1	24	2	-10	11	-6	0	.
